Reference: ChEMBL document CHEMBL2157898 (J Med Chem, 2012)

Key:
Homo sapiens [1] = species: Homo sapiens; test: Reduction of HbA1c level in type2 diabetic patients at 60 mg, qd relative to baseline; type: functional; set-up: scale not given: the % may be the effect or the level left
[2] = molecular target: Voltage-gated inwardly rectifying potassium channel KCNH2 (Homo sapiens, UniProt Q12809); test: Binding affinity to human ERG
[3] = Displacement of [3H]diltiazem from L-type Ca2+ channel
Cytochrome P450 2D6 = Cytochrome P450 2D6 (Homo sapiens, UniProt P10635); test: Inhibition of human CYP2D6 in liver microsomes assessed as dextromethorphan O-demethylation after 48 hrs; type: ADME, Microsome
How it was run: (§1)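 Human liver microsomes were used with marker activities: phenacetin O-deethylation for 1A2, bupropion hydroxylation for 2B6, paclitaxel 6α-hydroxylation for 2C8, diclofenac 4′-hydroxylation for 2C9, dextromethorphan O-demethylation for 2D6 and chlorzoxazone […]-hydroxylation for 2E1. IC50 in μM is given as mean ± SD.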

Cytochrome P450 2C8 = Cytochrome P450 2C8 (Homo sapiens, UniProt P10632); test: Inhibition of human CYP2C8 in liver microsomes assessed as paclitaxel 6alpha-hydroxylation after 48 hrs; type: ADME, Microsome; how it was run: as §1
Cytochrome P450 2E1 = Cytochrome P450 2E1 (Homo sapiens, UniProt P05181); test: Inhibition of human CYP2E1 in liver microsomes assessed as chlorzoxazone […]-hydroxylation after 48 hrs; type: ADME, Microsome; how it was run: as §1
[4] = Elimination half life in mouse at 1 mg/kg, iv and 2 mg/kg, po; type: ADME, organism-based; settings: in vivo, read-out: beta t1/2 (converted)
How it was run: (§2)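 PK used IV/PO doses of 1/2 mg/kg in mouse, 2/2 in rat, 0.5/0.5 in dog and 0.5/2 in monkey. The oral vehicle in mice was a solution in DMSO:Tween80:water (5:10:85 by volume); other species received a suspension in 0.5% aqueous methylcellulose. Mouse parameters came from blood concentrations. nAUC is dose-normalized oral AUC.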

[5] = Oral bioavailability in mouse at 2 mg/kg; type: ADME, organism-based; settings: in vivo
How it was run: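 Mouse pharmacokinetics: 1 mg/kg IV and 2 mg/kg PO. Parameters were calculated from blood concentrations. The oral dose was a solution in DMSO:Tween80:water (5:10:85 by volume).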

[6] = Elimination half life in rat at 2 mg/kg, iv and 2 mg/kg, po; type: ADME, organism-based; settings: in vivo, read-out: beta t1/2 (converted); how it was run: as §2
[7] = Oral bioavailability in rat at 2 mg/kg; type: ADME, organism-based; settings: in vivo
How it was run: (§3)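 IV/PO pharmacokinetic study with plasma clearance, Vdss and oral bioavailability derived. Doses were rat 2/2, dog 0.5/0.5 and rhesus 0.5/2 mg/kg. The oral dose was a suspension in 0.5% aqueous methylcellulose.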

[8] = Oral bioavailability in dog at 0.5 mg/kg; type: ADME, organism-based, Canis lupus familiaris; settings: in vivo; how it was run: as §3
[9] = Plasma protein binding in dog; type: ADME, cell-free, Canis lupus familiaris; settings: read-out: PPB
[10] = Plasma protein binding in monkey; type: ADME, cell-free, Macaca mulatta; settings: rhesus monkey, read-out: PPB
[11] = Plasma protein binding in human; type: ADME, cell-free; settings: read-out: PPB
Mus musculus [12] = test: Antidiabetic activity in mouse expressing human GCGR assessed as suppression of blood glucose AUC (0 to 24 mins) at 3 mg/kg, po administered 1 hour prior to glucagon challenge relative to vehicle-treated control; type: functional
How it was run: (§4)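 hGCGR mice were dosed orally at 3, 10 or 30 mpk 1 h before an IP glucagon challenge (15 μg/kg). […] Drug levels were determined at 60 min post dose.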

Mus musculus [13] = test: Antidiabetic activity in mouse expressing human GCGR assessed as suppression of blood glucose AUC (0 to 24 mins) at 30 mg/kg, po administered 1 hour prior to glucagon challenge relative to vehicle-treated control; type: functional; how it was run: as §4
Mus musculus [14] = test: Antidiabetic activity in ob/ob mouse expressing human GCGR assessed as suppression of blood glucose AUC (0 to 6 hrs) at 3 mg/kg, po; type: functional
[15] = Drug uptake in mouse expressing human GCGR at 3 mg/kg, po measured at 60 mins; type: ADME, organism-based; set-up: dose 3 mg/kg, route oral; settings: in vivo, read-out: Drug uptake; how it was run: as §4
[16] = Drug uptake in mouse expressing human GCGR at 30 mg/kg, po measured at 60 mins; type: ADME, organism-based; set-up: dose 30 mg/kg, route oral; settings: in vivo, read-out: Drug uptake; how it was run: as §4
[17] = Plasma concentration in rhesus monkey at 1 mg/kg administered via nasogastric tube measured at 4 hrs; type: ADME, organism-based, Macaca mulatta; set-up: dose 1 mg/kg; settings: po
How it was run: (§5)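 Chair-restrained rhesus monkeys were dosed via nasogastric tube at 0.3, 1 or 3 mpk (N = 4). An intramuscular glucagon challenge (15 μg/kg) was given 4 h later. Plasma drug levels were taken at 4 h post dose.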

[18] = Plasma concentration in rhesus monkey at 3 mg/kg administered via nasogastric tube measured at 4 hrs; type: ADME, organism-based, Macaca mulatta; set-up: dose 3 mg/kg; settings: po; how it was run: as §5
Canis familiaris [19] = test: Cardiovascular toxicity in anesthetized dog up to 10 mg/kg, iv; type: organism-based, Canis lupus familiaris; set-up: dose 10 mg/kg, route intravenous; settings: in vivo
How it was run: (§6)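 Anesthetized dogs were given IV doses up to 10 mpk, and cardiovascular parameters and drug exposure were assessed.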

Mus musculus [20] = test: Antidiabetic activity in DIO mouse expressing human GCGR assessed as suppression of blood glucose level at 10 mg/kg/day measured on day 3 relative to control; type: functional
How it was run: (§7)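 Diet-induced obese hGCGR mice received compound in high-fat diet feed at 3 or 10 mpk per day for 11 days (n = 11−15). Nonfasting blood glucose was measured on days 3 and 10. Percent correction was calculated relative to the difference between vehicle control and lean hGCGR mice; significance was taken as p < 0.05 vs controls.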

Mus musculus [21] = test: Antidiabetic activity in DIO mouse expressing human GCGR assessed as suppression of blood glucose level at 3 mg/kg/day measured on day 10; type: functional; how it was run: as §7
Mus musculus [22] = test: Antidiabetic activity in DIO mouse expressing human GCGR assessed as suppression of blood glucose level at 10 mg/kg/day measured on day 10; type: functional; how it was run: as §7
Plasma = test: Plasma concentration in DIO mouse expressing human GCGR at 3 mg/kg/day measured on day 5; type: ADME, organism-based; settings: in vivo
How it was run: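 Diet-induced obese hGCGR mice received the compound in high-fat-diet feed at 3 or 10 mpk per day for 11 days (n = 11−15). Postprandial plasma drug levels were measured on day 5.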

Mus musculus [23] = test: Antidiabetic activity in DIO mouse expressing human GCGR assessed as blood glucagon level at 3 mg/kg/day measured on day 11 (reference value: 445 +/- 55 pg/ml); type: functional
Mus musculus [24] = test: Antidiabetic activity in DIO mouse expressing human GCGR assessed as blood glucagon level at 10 mg/kg/day measured on day 11 (reference value: 445 +/- 55 pg/ml); type: functional
Mus musculus [25] = test: Antidiabetic activity in DIO mouse expressing human GCGR assessed as total blood GLP1 level at 3 mg/kg/day measured on day 11 (reference value: 46 +/- 4 pM); type: functional
Canis familiaris [26] = test: Drug uptake in anesthetized dog up to 10 mg/kg, iv; type: ADME, organism-based, Canis lupus familiaris; set-up: dose 10 mg/kg, route intravenous; settings: in vivo; how it was run: as §6
Mus musculus [27] = test: Effect on CNS in conscious mouse at 100 mg/kg, po; type: ADME, organism-based, Central nervous system; set-up: dose 100 mg/kg, route oral; settings: in vivo
How it was run: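 Conscious mice received 100 mpk PO, with evaluation of central nervous system effects.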

Homo sapiens [28] = species: Homo sapiens; test: Reduction of plasma glucose level in type2 diabetic patients at 80 mg, qd relative to baseline; type: functional
Homo sapiens [29] = species: Homo sapiens; test: Reduction of HbA1c level in type2 diabetic patients at 80 mg, qd relative to baseline; type: functional; set-up: scale not given: the % may be the effect or the level left
[30] = Cmax in rat at <= […] mg/kg/day; type: ADME, organism-based; settings: in vivo, 100 mg/kg
Rattus norvegicus [31] = test: Toxicity in rat at <= 100 mg/kg/day for 5 weeks by antemortem analysis; type: organism-based; settings: in vivo, 840 h
How it was run: (§8)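 Five-week rat safety study with daily dosing up to 100 mpk. Antemortem and postmortem findings were evaluated for treatment-related changes.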

Rattus norvegicus [32] = test: Toxicity in rat at <= 100 mg/kg/day for 5 weeks by postmortem analysis; type: organism-based; settings: in vivo, 840 h; how it was run: as §8

Cytochrome P450 2D6, sequence (P10635 whole entry): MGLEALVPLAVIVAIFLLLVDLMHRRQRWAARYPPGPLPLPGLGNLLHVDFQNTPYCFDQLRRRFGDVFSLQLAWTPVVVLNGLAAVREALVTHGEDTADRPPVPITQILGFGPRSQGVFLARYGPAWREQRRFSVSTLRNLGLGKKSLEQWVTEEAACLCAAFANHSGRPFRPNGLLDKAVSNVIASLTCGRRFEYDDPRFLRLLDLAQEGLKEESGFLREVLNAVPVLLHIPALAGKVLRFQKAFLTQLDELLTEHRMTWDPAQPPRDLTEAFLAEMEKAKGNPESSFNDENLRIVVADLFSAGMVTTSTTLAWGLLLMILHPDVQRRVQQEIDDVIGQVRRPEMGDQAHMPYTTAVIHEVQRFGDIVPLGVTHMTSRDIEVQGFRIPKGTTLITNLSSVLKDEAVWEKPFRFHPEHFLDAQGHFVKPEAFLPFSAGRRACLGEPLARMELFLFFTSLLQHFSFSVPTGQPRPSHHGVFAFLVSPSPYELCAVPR
Cytochrome P450 2E1, sequence (P05181 whole entry): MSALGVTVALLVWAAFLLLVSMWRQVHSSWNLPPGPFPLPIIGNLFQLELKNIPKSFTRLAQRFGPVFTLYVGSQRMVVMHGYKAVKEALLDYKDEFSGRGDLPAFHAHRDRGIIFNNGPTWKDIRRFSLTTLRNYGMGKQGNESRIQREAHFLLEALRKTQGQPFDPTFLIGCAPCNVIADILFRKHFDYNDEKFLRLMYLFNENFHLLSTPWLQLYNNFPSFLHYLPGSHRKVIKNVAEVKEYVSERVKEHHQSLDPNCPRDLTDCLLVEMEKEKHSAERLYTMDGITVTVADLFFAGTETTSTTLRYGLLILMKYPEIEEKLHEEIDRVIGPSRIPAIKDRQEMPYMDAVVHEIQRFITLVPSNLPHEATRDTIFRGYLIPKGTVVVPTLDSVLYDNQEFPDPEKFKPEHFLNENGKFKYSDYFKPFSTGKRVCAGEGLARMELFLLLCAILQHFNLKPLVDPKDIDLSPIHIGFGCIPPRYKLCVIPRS
Cytochrome P450 2C8, sequence (P10632 whole entry): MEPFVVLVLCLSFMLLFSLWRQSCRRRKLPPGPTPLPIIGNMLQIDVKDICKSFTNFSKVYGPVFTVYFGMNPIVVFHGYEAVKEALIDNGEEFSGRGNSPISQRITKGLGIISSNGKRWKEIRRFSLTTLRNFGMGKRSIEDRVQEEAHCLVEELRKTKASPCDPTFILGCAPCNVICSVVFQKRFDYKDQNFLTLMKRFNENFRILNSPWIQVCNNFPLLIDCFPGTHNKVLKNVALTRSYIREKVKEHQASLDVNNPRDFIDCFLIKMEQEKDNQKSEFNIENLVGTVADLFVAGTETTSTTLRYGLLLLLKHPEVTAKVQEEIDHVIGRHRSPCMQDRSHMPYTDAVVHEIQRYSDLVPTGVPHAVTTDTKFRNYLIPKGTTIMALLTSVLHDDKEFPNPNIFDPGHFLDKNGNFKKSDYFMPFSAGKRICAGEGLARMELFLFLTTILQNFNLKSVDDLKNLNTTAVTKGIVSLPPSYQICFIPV
Voltage-gated inwardly rectifying potassium channel KCNH2, sequence (Q12809 whole entry): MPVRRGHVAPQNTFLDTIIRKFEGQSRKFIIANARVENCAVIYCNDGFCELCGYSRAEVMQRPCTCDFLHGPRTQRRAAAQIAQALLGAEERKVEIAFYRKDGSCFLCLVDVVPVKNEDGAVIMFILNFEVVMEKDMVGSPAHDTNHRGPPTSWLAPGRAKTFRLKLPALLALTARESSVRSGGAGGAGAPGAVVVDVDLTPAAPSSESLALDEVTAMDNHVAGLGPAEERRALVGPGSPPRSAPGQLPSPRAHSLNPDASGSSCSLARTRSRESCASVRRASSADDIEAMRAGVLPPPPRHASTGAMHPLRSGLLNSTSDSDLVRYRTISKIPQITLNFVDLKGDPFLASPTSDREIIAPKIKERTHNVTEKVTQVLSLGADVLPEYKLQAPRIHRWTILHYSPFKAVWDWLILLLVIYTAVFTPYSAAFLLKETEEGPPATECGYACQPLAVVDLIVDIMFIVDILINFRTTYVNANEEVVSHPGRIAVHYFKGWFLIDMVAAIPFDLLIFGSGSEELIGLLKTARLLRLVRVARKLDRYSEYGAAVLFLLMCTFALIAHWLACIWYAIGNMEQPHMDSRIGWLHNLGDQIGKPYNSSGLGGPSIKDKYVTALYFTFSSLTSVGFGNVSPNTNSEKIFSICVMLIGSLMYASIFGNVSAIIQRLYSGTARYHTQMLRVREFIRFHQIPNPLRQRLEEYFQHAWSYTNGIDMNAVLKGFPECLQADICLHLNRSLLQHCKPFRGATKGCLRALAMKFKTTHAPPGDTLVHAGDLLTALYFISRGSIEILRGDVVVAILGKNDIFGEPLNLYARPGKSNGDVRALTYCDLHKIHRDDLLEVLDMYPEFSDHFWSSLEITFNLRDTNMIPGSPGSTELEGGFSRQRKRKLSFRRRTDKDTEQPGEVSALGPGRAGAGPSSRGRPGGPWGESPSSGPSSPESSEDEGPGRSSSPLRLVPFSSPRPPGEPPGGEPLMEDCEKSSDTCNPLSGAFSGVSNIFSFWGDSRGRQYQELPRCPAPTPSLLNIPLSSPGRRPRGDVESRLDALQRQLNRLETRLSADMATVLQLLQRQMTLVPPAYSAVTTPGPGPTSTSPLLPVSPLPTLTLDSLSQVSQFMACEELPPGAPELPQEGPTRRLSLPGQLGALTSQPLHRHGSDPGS

With `COc1ccc2cc(-c3cc(-c4cc(Cl)cc(Cl)c4)nn3[C@@H](C)c3ccc(C(=O)NCCC(=O)O)cc3)ccc2c1` [MK-0893] the Activity (Homo sapiens [1]) was 1.1%, the IC50 [2] was over 10 µM and the IC50 [3] was over 10 µM. For the same compound, the IC50 (Cytochrome P450 2D6) was over 100 µM, the IC50 (Cytochrome P450 2C8) was 2700 nM and the IC50 (Cytochrome P450 2E1) was over 100 µM. For the same compound, the half-life [4] was 312 min, the bioavailability [5] was 37% and the half-life [6] was 354 min. The bioavailability [7] was 43%, the bioavailability [8] was 43% and the fraction unbound [9] was under 0.01. The fraction unbound [10] was under 0.01, the fraction unbound [11] was under 0.01 and the Activity (Mus musculus [12]) was 30%. The Activity (Mus musculus [13]) was 81%, the Activity (Mus musculus [14]) was 32% and the concentration at 1 h [15] was 260 nM. The concentration at 1 h [16] was 2880 nM, the concentration at 4 h [17] was 300 nM and the concentration at 4 h [18] was 700 nM. For the same compound, the Activity (Canis familiaris [19]) was “Non-toxic”, the Activity (Mus musculus [20]) was 105% and the Activity (Mus musculus [21]) was 89%. The Activity (Mus musculus [22]) was 94%, the concentration (Plasma) was 410 nM and the Activity (Mus musculus [23]) was 1274 pg/mL. The Activity (Mus musculus [24]) was 2390 pg/mL, the Activity (Mus musculus [25]) was 89 pM and the Drug uptake (Canis familiaris [26]) was 125 µM. The Activity (Mus musculus [27]) was “Non-toxic”, the Activity (Homo sapiens [28]) was 63 mg/dL and the Activity (Homo sapiens [29]) was 1.5%. For the same compound, the Cmax [30] was 21.3 µM, the Activity (Rattus norvegicus [31]) was “Non-toxic” and the Activity (Rattus norvegicus [32]) was “Non-toxic”.
